Measured values published in ChEMBL document CHEMBL1687824, “Overexpression of patA and patB, which encode ABC transporters, is associated with fluoroquinolone resistance in clinical isolates of Streptococcus pneumoniae” (2011).

Columns and labels:
[1] = system: Streptococcus pneumoniae; experiment: Antibacterial activity against dye-resistant Streptococcus pneumoniae M55 DR overexpressing patA, patB by standardized agar doubling dilution method in presence of 50 uM sodium orthovanadate efflux pump inhibitor; assay type: functional
Outline: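 MIC by agar doubling dilution following BSAC guidelines. Strains grown in brain heart infusion broth 24 h at 37°C in 5% CO2. Where an efflux pump inhibitor applies, MIC redetermined with reserpine at 20 μg/ml or sodium orthovanadate at 50 μM. Synergy taken as a fall in MIC of ≥2 dilutions with inhibitor present. Dye resistance defined relative to R6 (both dyes ≥2 dilutions higher).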

[2] = system: Streptococcus pneumoniae; experiment: Antibacterial activity against wild-type Streptococcus pneumoniae R6 by standardized agar doubling dilution method

For `CC[n+]1c(-c2ccccc2)c2cc(N)ccc2c2ccc(N)cc21.[Br-]` [HOMIDIUM BROMIDE], the MIC [1] was 1 µg/mL and the MIC [2] was 1 µg/mL.
